Efflux pump mplx – inhibitors of Candida antifungal efflux pumps expressed in yeast | S. cerevisiae Candida pump triplex, Nile Red efflux | actives 0.44% (n = 330,000) | inhibition, % at 10 µM | AID 485275;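 active = plate passing quality check with inhibition over a set limit, or well fluorescence over plate mean plus 4 SD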;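 note: Nile Red retained in pooled yeast measured as flow cytometry median fluorescence; 0% = buffer negative control and 100% = Enniatin B positive control; higher means more Nile Red kept so more efflux inhibition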
Neddyl block – inhibitors of human cullin neddylation; TR-FRET cullin neddylation, biochemical; actives 0.58% (n = 360,000); P61081+Q13564; inhibition, % at 25 µM; in the data active = inhibition above about 36%
Arrestin-AP2 inh – human beta-arrestin and AP2 interaction inhibition; FITC-arrestin peptide / GST-AP2 beads, flow cytometry; AP2 beta2 appendage carries R879A mutation; actives 0.31% (n = 340,000); inhibition, % at 10 µM; AID 504490;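 active = inhibition above a set limit, near 3 SD of compounds lacking own fluorescence, cut at about 54% in these data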;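 note: plate controls were DMSO wells for no effect and 5 µM unlabelled arrestin peptide for full effect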
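System: GST-AP2 R879A glutathione beads. Medium: PBS with 0.05% Tween 20 and 0.1% BSA. Also added: FITC-arrestin peptide, 50 nM. Incubation: 12 min plus 1 h, RT. Measured by: high-throughput flow cytometry of beads, ex 488, em 535 nm. Evaluation: percent drop in bead-associated FITC signal.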
Pemphigus Ab inh – blocks pemphigus antibody binding to human desmoglein-3 | DSG3-coupled beads, scFv-anti-DSG3-GFP binding, flow cytometry; active compounds read low | P32926 | actives 0.48% (n = 310,000) | binding (percent of control), % at 10 µM | AID 588358;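 active = binding more than 3 SD below its plate's average and above zero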;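 note: hits lower antibody fragment binding to DSG3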
Target sequence (P32926 whole entry, looked up, the tested form may be a part): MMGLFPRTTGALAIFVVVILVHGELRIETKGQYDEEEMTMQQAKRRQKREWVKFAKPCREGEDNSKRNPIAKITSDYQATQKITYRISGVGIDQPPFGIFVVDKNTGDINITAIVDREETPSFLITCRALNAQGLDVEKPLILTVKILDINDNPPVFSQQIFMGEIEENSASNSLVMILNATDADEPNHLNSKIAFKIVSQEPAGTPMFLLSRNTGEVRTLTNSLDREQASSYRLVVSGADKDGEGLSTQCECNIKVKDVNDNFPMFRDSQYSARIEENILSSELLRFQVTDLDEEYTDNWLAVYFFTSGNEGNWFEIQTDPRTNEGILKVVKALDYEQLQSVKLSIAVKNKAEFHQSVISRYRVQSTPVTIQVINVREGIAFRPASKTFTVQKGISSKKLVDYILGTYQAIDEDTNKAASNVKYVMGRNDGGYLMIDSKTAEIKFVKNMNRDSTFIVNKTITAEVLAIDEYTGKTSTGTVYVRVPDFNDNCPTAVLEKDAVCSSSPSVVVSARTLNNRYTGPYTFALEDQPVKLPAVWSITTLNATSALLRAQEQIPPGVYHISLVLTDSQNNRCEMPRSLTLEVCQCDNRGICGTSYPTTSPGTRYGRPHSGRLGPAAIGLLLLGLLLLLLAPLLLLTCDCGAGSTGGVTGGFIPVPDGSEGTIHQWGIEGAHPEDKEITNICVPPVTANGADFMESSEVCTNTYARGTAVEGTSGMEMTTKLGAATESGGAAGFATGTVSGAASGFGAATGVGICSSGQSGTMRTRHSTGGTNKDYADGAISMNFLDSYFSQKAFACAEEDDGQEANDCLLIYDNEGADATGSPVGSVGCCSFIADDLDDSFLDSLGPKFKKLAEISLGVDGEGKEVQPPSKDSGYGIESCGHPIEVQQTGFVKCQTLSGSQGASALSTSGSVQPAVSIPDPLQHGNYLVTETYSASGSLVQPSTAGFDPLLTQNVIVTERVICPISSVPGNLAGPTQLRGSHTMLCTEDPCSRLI
Arr-AP2 CP1 – blocks beta-arrestin peptide binding to human AP2. shares compounds with Arrestin-AP2 inh. GST-AP2 beads, FITC arrestin peptide binding, flow cytometry; GST-fused beta2-adaptin appendage, R879A mutant. inhibition, % at 10 µM. actives 2% (n = 1,300);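 active = inhibition above a set limit, roughly 3 SD of non-fluorescent compound noise, cut at about 38% in these data; inactive = inhibition at or below that limit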;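 note: loss of bead fluorescence from 50 nM FITC arrestin peptide bound to appendage; 0% = negative control wells and 100% = excess unlabelled arrestin peptide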
GST GSH counter – disrupts GST binding to glutathione beads, arrestin-AP2 artifact; inhibition, % at 10 µM; actives 2% (n = 1,300); GST-fluorescein binding to GSH beads, fluorescence, counter-screen; shares compounds with Arrestin-AP2 inh;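 active = inhibition above 50%, about 3 SD of the inhibition seen with non-fluorescent compounds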;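 note: fluorescein maleimide labelled GST captured on 4 micron glutathione beads; higher means more loss of bead fluorescence from quenching or blocked binding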
Starred values were filed as active, the others as inactive. Sampled rows, rich in hits. Any-hit rate of the full collection: about 1.7%.

For O=C(c1cc2ccccc2o1)N1CCN(c2ccccn2)CC1 the results were Efflux pump mplx 1.0, Neddyl block -4.0, Arrestin-AP2 inh 58.6*, Pemphigus Ab inh 105.0, Arr-AP2 CP1 -0.3 and GST GSH counter -3.3.
For COc1cc(Cl)c(C)cc1NC(=O)COC(=O)c1ccc(CN2CCCC2=O)cc1 the results were Efflux pump mplx 0.0, Neddyl block -1.2, Arrestin-AP2 inh 65.2*, Pemphigus Ab inh 96.1, Arr-AP2 CP1 -0.8 and GST GSH counter 1.3.
`CCCC(CCC)c1nnc(NC(=O)c2ccco2)s1` gave Efflux pump mplx 0.3, Neddyl block 12.7, Arrestin-AP2 inh 8.9 and Pemphigus Ab inh 114.9.
O=C(NCCN1CCOCC1)c1ccc2c(c1)N(Cc1ccccc1)C(=O)c1ccccc1S2 was read as Efflux pump mplx 0.1, Neddyl block 0.0, Arrestin-AP2 inh 61.9*, Pemphigus Ab inh 99.0, Arr-AP2 CP1 2.1 and GST GSH counter 1.3.
`c1cc(N2CCCCC2)nc(N2CCCCC2)n1` gave Neddyl block -3.0, Arrestin-AP2 inh -12.8 and Pemphigus Ab inh 90.6.
For Cc1nnc(SCCn2c(Br)nc3c2c(=O)[nH]c(=O)n3C)s1 the results were Efflux pump mplx -0.2, Neddyl block -1.4, Arrestin-AP2 inh 94.8*, Pemphigus Ab inh 100.1, Arr-AP2 CP1 -10.2 and GST GSH counter -2.7.
Screening CC(=O)Nc1ccc(C(=O)Nc2ccc(S(=O)(=O)N3CCCC3)cc2)cc1 returned Efflux pump mplx 0.0, Neddyl block -8.6, Arrestin-AP2 inh 23.1 and Pemphigus Ab inh 107.0.
For CN(C)C(=O)c1cc(C(=O)c2ccc(C(F)(F)F)cc2F)c[nH]1 the results were Efflux pump mplx -0.1, Neddyl block 3.0, Arrestin-AP2 inh 61.9*, Pemphigus Ab inh 96.6, Arr-AP2 CP1 -18.0 and GST GSH counter 1.4.
Screening COc1ccc(-c2nnn(CC(=O)Nc3ccc4c(c3)OCCO4)n2)cc1OC returned Efflux pump mplx -0.1, Neddyl block 6.8, Arrestin-AP2 inh 60.4*, Arr-AP2 CP1 11.0 and GST GSH counter 2.7.
For COc1ccc(C2=NOC(C(=O)Nc3ccc4c(c3)OCCO4)C2)cc1OC (centres undefined) the results were Efflux pump mplx -0.2, Neddyl block -8.3, Arrestin-AP2 inh 2.9 and Pemphigus Ab inh 114.8.
Screening Cc1ccc(C(=O)CSc2nnc(CNc3ccc(F)cc3)o2)cc1 returned Efflux pump mplx -0.1, Neddyl block 5.7, Arrestin-AP2 inh -3.2 and Pemphigus Ab inh 99.0.
Screening N#CC/C(N)=N/Nc1nc2ccccc2nc1Cc1ccccc1 returned Efflux pump mplx 0.6, Neddyl block 17.7, Arrestin-AP2 inh 13.0 and Pemphigus Ab inh 120.4.
Cc1nc(OCC(=O)c2ccc(Cl)cc2)c(C#N)c2c1COC(C)(C)C2 was read as Efflux pump mplx -0.1, Neddyl block 5.0, Arrestin-AP2 inh 90.5*, Pemphigus Ab inh 105.6, Arr-AP2 CP1 3.4 and GST GSH counter -3.0.
For COc1cc2c(cc1OC)CN(C(=S)Nc1ccc(OC(F)F)cc1)CC2 the results were Efflux pump mplx -0.1, Neddyl block 12.4, Arrestin-AP2 inh 55.6*, Pemphigus Ab inh 112.0, Arr-AP2 CP1 0.1 and GST GSH counter -3.5.
COC(=O)c1c(NC(=O)/C=C/C(=O)O)sc(C)c1-c1ccc(C(C)C)cc1 was read as Efflux pump mplx 0.1, Neddyl block -69.5, Arrestin-AP2 inh 56.8*, Pemphigus Ab inh 96.2, Arr-AP2 CP1 -2.4 and GST GSH counter -10.5.
`COc1ccccc1NS(=O)(=O)c1cc(NC(=O)c2sc3cc(Cl)ccc3c2Cl)ccc1C` gave Efflux pump mplx 0.1, Neddyl block -16.2, Arrestin-AP2 inh 104.7*, Pemphigus Ab inh 97.6, Arr-AP2 CP1 3.2 and GST GSH counter 3.6.
COc1ccc(-c2nc(CS(=O)CC(=O)NC3CCC(C)CC3)c(C)o2)cc1OC (centres undefined) was read as Efflux pump mplx -0.1, Neddyl block 8.0, Arrestin-AP2 inh 54.5*, Pemphigus Ab inh 100.1, Arr-AP2 CP1 -10.7 and GST GSH counter 0.1.
Screening O=C(Nc1ccc2nn(-c3ccccc3)nc2c1)c1ccc2c(c1)OCCO2 returned Efflux pump mplx -0.1, Arrestin-AP2 inh 2.7 and Pemphigus Ab inh 103.8.
For N#C/C(=C/c1ccccc1)c1nn(CCO)c(N)c1C#N the results were Efflux pump mplx 0.0, Neddyl block -12.7, Arrestin-AP2 inh 2.1 and Pemphigus Ab inh 95.2.
`OC1CN=C2CCCc3c2n(c2ccc(Cl)cc32)C1` (centres undefined) gave Efflux pump mplx 0.1, Arrestin-AP2 inh 3.7 and Pemphigus Ab inh 102.7.
CCN=C1S/C(=C\c2ccc(N3CCOCC3)cc2C)C(=O)N1CC was read as Efflux pump mplx -0.1, Neddyl block 7.5, Arrestin-AP2 inh 38.0 and Pemphigus Ab inh 100.9.
`C[C@H](NC(=O)c1nc[nH]c1C(=O)NCCCCCNC(=O)OC(C)(C)C)C(=O)OC(C)(C)C` gave Efflux pump mplx -0.1, Neddyl block 3.2, Arrestin-AP2 inh -8.4 and Pemphigus Ab inh 105.0.
CCCCn1c(N)c(-c2nc3ccccc3s2)c2c([N+](=O)[O-])nn(CC)c(=O)c21 was read as Efflux pump mplx 0.0, Neddyl block -19.4, Arrestin-AP2 inh 8.2 and Pemphigus Ab inh 103.0.
Screening COc1ccc(Br)cc1CNC(=O)CCNC(=O)Cn1ccc2ccccc2c1=O returned Efflux pump mplx 0.1, Neddyl block 2.3, Arrestin-AP2 inh 57.0*, Pemphigus Ab inh 104.6, Arr-AP2 CP1 1.4 and GST GSH counter 0.5.
Nc1c(C(=O)NC2CC2)sc2nc3c(c(-c4ccco4)c12)CC/C3=C/c1ccco1 was read as Efflux pump mplx 0.4, Neddyl block -12.8, Arrestin-AP2 inh 54.8*, Arr-AP2 CP1 35.0 and GST GSH counter 22.0.
Screening COc1ccc(C(=O)Nc2ccc(N3CCN(C)CC3)cc2)cc1OC returned Efflux pump mplx 0.0, Neddyl block 2.7, Arrestin-AP2 inh 65.1*, Pemphigus Ab inh 97.1, Arr-AP2 CP1 4.0 and GST GSH counter 3.6.
O=C(c1ccccc1CCc1ccccc1)N1CCN(c2ccccn2)CC1 was read as Efflux pump mplx -0.1, Neddyl block 20.2, Arrestin-AP2 inh 84.5*, Pemphigus Ab inh 101.3, Arr-AP2 CP1 -7.9 and GST GSH counter -0.8.
Screening O=C(NCCCN1CCCC1=O)c1cc(=O)c2ccccc2o1 returned Efflux pump mplx 0.1, Neddyl block -3.8, Arrestin-AP2 inh 74.0*, Pemphigus Ab inh 100.8, Arr-AP2 CP1 3.9 and GST GSH counter 0.9.
COc1ccccc1OCc1nnc(SCC(=O)Nc2nnc(C3CC3)s2)n1C was read as Efflux pump mplx 0.1, Neddyl block -3.6, Arrestin-AP2 inh 24.1 and Pemphigus Ab inh 97.0.
N#Cc1cn(-c2ccccc2)nc1C(=O)c1ccccc1 was read as Efflux pump mplx 0.3, Neddyl block -38.3, Arrestin-AP2 inh 83.0*, Pemphigus Ab inh 93.8, Arr-AP2 CP1 -1.9 and GST GSH counter -8.5.
